Assay results reported in ChEMBL document CHEMBL1157468, “Design, synthesis, and testing of non-nephrotoxic desazadesferrithiocin polyether analogues” (J Med Chem, 2008).

Key:
[1] = test system: Kidney; test: Biodistribution in Sprague-Dawley rat kidney assessed per gram tissue wet weight at 300 umol/kg, po after 2 hrs; type: ADME, organism-based; settings: in vivo
Method in brief: (§1)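 Male Sprague–Dawley rats (250–350 g) got one 300 µmol/kg dose, po or sc. Vehicle was water or the monosodium salt (free acid plus 1 equiv NaOH). Three rats per time point were euthanized by CO2 at 1, 2 or 4 h. Plasma came from citrated cardiac blood; liver, kidney, heart and pancreas were removed. Drug levels were measured by HPLC with UV detection at 310 nm against linear calibration curves (detection limit 0.25 µM).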

[2] = test system: Heart; test: Biodistribution in Sprague-Dawley rat heart assessed per gram tissue wet weight at 300 umol/kg, po after 1 hr; type: ADME, organism-based; settings: in vivo; method in brief: as §1
[3] = test system: Pancreas; test: Biodistribution in Sprague-Dawley rat pancreas assessed per gram tissue wet weight at 300 umol/kg, sc after 1 hr; type: ADME, organism-based; settings: in vivo
[4] = test system: Sapajus apella; test: Iron-clearing efficiency in iron-overloaded Cebus apella at 150 umol/kg, po after 2 days relative to control; type: functional
Method in brief: (§2)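 Monkeys (Cebus apella, 3.5–4 kg) were iron-loaded to about 500 mg Fe/kg with iv iron dextran and rested at least 60 days. They then got one 150 µmol/kg dose, po or sc. Feces and urine were collected every 24 h from 4 days before to 5 days after dosing, and iron was measured by flame atomic absorption. Efficiency was the 2-day post-drug iron minus the 4-day pre-drug baseline, divided by theoretical output (2:1 ligand:iron); mean ± SEM.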

[5] = test system: Plasma; test: Biodistribution in Sprague-Dawley rat plasma at 300 umol/kg, po after 1 hr; type: ADME, organism-based; settings: in vivo; method in brief: as §1
[6] = test system: Rattus norvegicus; test: Toxicity in iron-overloaded Sprague-Dawley rat assessed as survival at 75 umol/kg/day, po after 28 days by non-renal perfusion protocol; type: organism-based; settings: in vivo, 672 h
Method in brief: (§3)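 Male Sprague–Dawley rats were iron-loaded with ip iron dextran, 105 mg/kg/dose × 4 over two weeks, then given two weeks to equilibrate (about 350 mg Fe/kg). They received oral gavage once daily for 28 days in the afternoon, unfasted, six per group, with age-matched controls. Euthanasia was 24 h after the last dose. Survival was recorded, and kidney and bone marrow were sent for histopathology.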

[7] = test system: Plasma; test: Biodistribution in Sprague-Dawley rat plasma at 300 umol/kg, po after 2 hrs; type: ADME, organism-based; settings: in vivo; method in brief: as §1
[8] = test system: Liver; test: Biodistribution in Sprague-Dawley rat liver assessed per gram tissue wet weight at 300 umol/kg, sc after 1 hr; type: ADME, organism-based; settings: in vivo
[9] = test system: Rattus norvegicus; test: Iron-clearing efficiency in non-iron-overloaded Sprague-Dawley rat bile assessed as iron excretion at 50 umol/kg, po; type: functional
Method in brief: (§4)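 Male Sprague–Dawley rats (400–450 g), not iron-loaded and bile duct-cannulated, got one dose of 50, 150 or 300 µmol/kg po, or 300 µmol/kg sc. Vehicle was water or the monosodium salt. Bile was collected every 3 h for 24 h and urine at 24 h. Iron was measured by atomic absorption. Efficiency was treated minus control iron excretion, divided by theoretical output (2:1 ligand:iron), as a percent; mean ± SEM.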

[10] = test system: Plasma; test: Biodistribution in Sprague-Dawley rat plasma at 300 umol/kg, sc after 2 hrs; type: ADME, organism-based; settings: in vivo
[11] = test system: Heart; test: Biodistribution in Sprague-Dawley rat heart assessed per gram tissue wet weight at 300 umol/kg, sc after 4 hrs; type: ADME, organism-based; settings: in vivo
[12] = test system: Plasma; test: Biodistribution in Sprague-Dawley rat plasma at 300 umol/kg, sc after 4 hrs; type: ADME, organism-based; settings: in vivo
[13] = test system: Rattus norvegicus; test: Toxicity in non-iron-overloaded Sprague-Dawley rat assessed as survival at 300 umol/kg/day, po after 28 days by non-renal perfusion protocol; type: organism-based; settings: in vivo, 672 h
Method in brief: (§5)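 Male Sprague–Dawley rats with normal iron stores, unfasted, received oral gavage once daily in the afternoon for 28 days, six per group, with age-matched untreated controls. Euthanasia was 24 h after the last dose. Survival was recorded over the dosing period, and kidney and bone marrow were examined histopathologically.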

[14] = test system: Rattus norvegicus; test: Toxicity in non-iron-overloaded Sprague-Dawley rat assessed as survival at 150 umol/kg/day, po after 28 days by non-renal perfusion protocol; type: organism-based; settings: in vivo, 672 h; method in brief: as §5
[15] = test system: Liver; test: Biodistribution in Sprague-Dawley rat liver assessed per gram tissue wet weight at 300 umol/kg, po after 1 hr; type: ADME, organism-based; settings: in vivo; method in brief: as §1
[16] = test system: Sapajus apella; test: Iron-clearing efficiency in iron-overloaded Cebus apella at 150 umol/kg, sc after 2 days relative to control; type: functional; method in brief: as §2
[17] = test system: Heart; test: Biodistribution in Sprague-Dawley rat heart assessed per gram tissue wet weight at 300 umol/kg, po after 2 hrs; type: ADME, organism-based; settings: in vivo; method in brief: as §1
[18] = test system: Kidney; test: Biodistribution in Sprague-Dawley rat kidney assessed per gram tissue wet weight at 300 umol/kg, po after 1 hr; type: ADME, organism-based; settings: in vivo; method in brief: as §1
[19] = test system: Pancreas; test: Biodistribution in Sprague-Dawley rat pancreas assessed per gram tissue wet weight at 300 umol/kg, sc after 4 hrs; type: ADME, organism-based; settings: in vivo
[20] = test system: Kidney; test: Biodistribution in Sprague-Dawley rat kidney assessed per gram tissue wet weight at 300 umol/kg, sc after 4 hrs; type: ADME, organism-based; settings: in vivo
[21] = test system: Rattus norvegicus; test: Iron-clearing efficiency in non-iron-overloaded Sprague-Dawley rat at 150 umol/kg, po after 24 hrs relative to control; type: functional; method in brief: as §4
[22] = test system: Liver; test: Biodistribution in Sprague-Dawley rat liver assessed per gram tissue wet weight at 300 umol/kg, po after 4 hrs; type: ADME, organism-based; settings: in vivo; method in brief: as §1
[23] = test system: Liver; test: Biodistribution in Sprague-Dawley rat liver assessed per gram tissue wet weight at 300 umol/kg, sc after 4 hrs; type: ADME, organism-based; settings: in vivo
[24] = test system: Kidney; test: Biodistribution in Sprague-Dawley rat kidney assessed per gram tissue wet weight at 300 umol/kg, sc after 2 hrs; type: ADME, organism-based; settings: in vivo
[25] = test system: Kidney; test: Biodistribution in Sprague-Dawley rat kidney assessed per gram tissue wet weight at 300 umol/kg, sc after 1 hr; type: ADME, organism-based; settings: in vivo
[26] = test system: Rattus norvegicus; test: Iron-clearing efficiency in non-iron-overloaded Sprague-Dawley rat at 300 umol/kg, sc after 24 hrs relative to control; type: functional; method in brief: as §4
[27] = test system: Pancreas; test: Biodistribution in Sprague-Dawley rat pancreas assessed per gram tissue wet weight at 300 umol/kg, po after 4 hrs; type: ADME, organism-based; settings: in vivo; method in brief: as §1
[28] = test system: Rattus norvegicus; test: Iron-clearing efficiency in non-iron-overloaded Sprague-Dawley rat bile assessed as iron excretion at 150 umol/kg, po; type: functional; method in brief: as §4
[29] = test system: Rattus norvegicus; test: Toxicity in iron-overloaded Sprague-Dawley rat assessed as survival at 300 umol/kg/day, po after 28 days by non-renal perfusion protocol; type: organism-based; settings: in vivo, 672 h; method in brief: as §3
[30] = test system: Pancreas; test: Biodistribution in Sprague-Dawley rat pancreas assessed per gram tissue wet weight at 300 umol/kg, sc after 2 hrs; type: ADME, organism-based; settings: in vivo
[31] = test system: Liver; test: Biodistribution in Sprague-Dawley rat liver assessed per gram tissue wet weight at 300 umol/kg, sc after 2 hrs; type: ADME, organism-based; settings: in vivo
[32] = test system: Plasma; test: Biodistribution in Sprague-Dawley rat plasma at 300 umol/kg, po after 4 hrs; type: ADME, organism-based; settings: in vivo; method in brief: as §1
[33] = test system: Plasma; test: Biodistribution in Sprague-Dawley rat plasma at 300 umol/kg, sc after 1 hr; type: ADME, organism-based; settings: in vivo
[34] = test system: Kidney; test: Biodistribution in Sprague-Dawley rat kidney assessed per gram tissue wet weight at 300 umol/kg, po after 4 hrs; type: ADME, organism-based; settings: in vivo; method in brief: as §1
[35] = test system: Heart; test: Biodistribution in Sprague-Dawley rat heart assessed per gram tissue wet weight at 300 umol/kg, sc after 1 hr; type: ADME, organism-based; settings: in vivo
[36] = test system: Liver; test: Biodistribution in Sprague-Dawley rat liver assessed per gram tissue wet weight at 300 umol/kg, po after 2 hrs; type: ADME, organism-based; settings: in vivo; method in brief: as §1
[37] = test system: Rattus norvegicus; test: Iron-clearing efficiency in non-iron-overloaded Sprague-Dawley rat at 50 umol/kg, po after 24 hrs relative to control; type: functional; method in brief: as §4
[38] = test system: Rattus norvegicus; test: Nephrotoxicity in Sprague-Dawley rat assessed as heavy vacuolized renal tubules at […] for 7 days by renal perfusion studies; type: toxicity, organism-based; settings: in vivo, 168 h, in the assay text read “237 umol/kg” for “273 umol/kg”
Method in brief: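 Male Sprague–Dawley rats (200–250 g), fasted overnight, got 237 µmol/kg/dose po twice daily (474 µmol/kg/day) for 7 days and were fed about 3 h post-drug. Untreated age-matched rats were controls. One day post-drug, under pentobarbital, kidneys were perfusion-fixed with glutaraldehyde in Tyrode's buffer and embedded in TAAB. 500 nm sections were stained with toluidine blue and examined by light microscopy at 400×.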

[39] = test system: Pancreas; test: Biodistribution in Sprague-Dawley rat pancreas assessed per gram tissue wet weight at 300 umol/kg, po after 1 hr; type: ADME, organism-based; settings: in vivo; method in brief: as §1
[40] = test system: Rattus norvegicus; test: Toxicity in non-iron-overloaded Sprague-Dawley rat assessed as survival at 75 umol/kg/day, po after 28 days by non-renal perfusion protocol; type: organism-based; settings: in vivo, 672 h; method in brief: as §5
[41] = test system: Rattus norvegicus; test: Toxicity in iron-overloaded Sprague-Dawley rat assessed as survival at 150 umol/kg/day, po after 28 days by non-renal perfusion protocol; type: organism-based; settings: in vivo, 672 h; method in brief: as §3
[42] = test system: Pancreas; test: Biodistribution in Sprague-Dawley rat pancreas assessed per gram tissue wet weight at 300 umol/kg, po after 2 hrs; type: ADME, organism-based; settings: in vivo; method in brief: as §1
[43] = test system: Heart; test: Biodistribution in Sprague-Dawley rat heart assessed per gram tissue wet weight at 300 umol/kg, sc after 2 hrs; type: ADME, organism-based; settings: in vivo
[44] = test system: Rattus norvegicus; test: Iron-clearing efficiency in non-iron-overloaded Sprague-Dawley rat bile assessed as iron excretion at 300 umol/kg, po; type: functional; method in brief: as §4

Compound `COCCOCCOCCOc1cccc(C2=N[C@@](C)(C(=O)O)CS2)c1O` [DEFERITAZOLE] has a Drug uptake [1] of 48 nmol/g, a Drug uptake [2] of 9 nmol/g and a Drug uptake [3] of 22 nmol/g. The Activity [4] was 23%, the Drug uptake [5] was 26 nmol/g and the Activity [6] was “Non-toxic”. For the same compound, the Drug uptake [7] was 9 nmol/g, the Drug uptake [8] was 318 nmol/g and the Activity [9] was greater than 95%. It also gave a Drug uptake [10] of 24 nmol/g, a Drug uptake [11] of 6 nmol/g and a Drug uptake [12] of 13 nmol/g. The Activity [13] was “Non-toxic”, the Activity [14] was “Non-toxic” and the Drug uptake [15] was 234 nmol/g. The Activity [16] was 21.5%, the Drug uptake [17] was 4 nmol/g and the Drug uptake [18] was 150 nmol/g. For the same compound, the Drug uptake [19] was 12 nmol/g, the Drug uptake [20] was 90 nmol/g and the Activity [21] was 18.7%. It also gave a Drug uptake [22] of 87 nmol/g, a Drug uptake [23] of 168 nmol/g and a Drug uptake [24] of 145 nmol/g. The Drug uptake [25] was 259 nmol/g, the Activity [26] was 13.4% and the Drug uptake [27] was 6 nmol/g. For the same compound, the Activity [28] was greater than 95%, the Activity [29] was “Non-toxic” and the Drug uptake [30] was 30 nmol/g. The Drug uptake [31] was 193 nmol/g, the Drug uptake [32] was 2 nmol/g and the Drug uptake [33] was 46 nmol/g. For the same compound, the Drug uptake [34] was 15 nmol/g, the Drug uptake [35] was 16 nmol/g and the Drug uptake [36] was 151 nmol/g. For the same compound, the Activity [37] was 20.7%, the Activity [38] was “Non-toxic” and the Drug uptake [39] was 9 nmol/g. The Activity [40] was “Non-toxic”, the Activity [41] was “Non-toxic” and the Drug uptake [42] was 24 nmol/g. The Drug uptake [43] was 8 nmol/g and the Activity [44] was greater than 95%.
